Assay results taken from ChEMBL document CHEMBL1932934, “Cyclosulfamide-based derivatives as inhibitors of noroviruses” (Eur J Med Chem, 2012).

Experiments:
[1] = Cytotoxicity against human HG23 cells after 48 hrs; format: cell-based; details: read-out: TD50
Procedure, shortened: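 Cytotoxicity in Norwalk virus replicon-harboring HG23 cells exposed to compound for 48 hr, measured with a commercial cell cytotoxicity assay kit. The median toxic dose (TD50) was calculated from the readout.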

[2] = tested on: Norovirus; test: Antiviral activity against Norovirus infected in human HG23 cells assessed as inhibition of viral replication after 24 hrs by quantitative RT-PCR analysis; format: functional; details: HG23, 24 h, read-out: ED50 (the source's name)
[3] = Therapeutic index, ratio of TD50 for human HG23 cells to ED50 for Norovirus infected in human HG23 cells; format: cell-based; details: read-out: Ratio TD50/ED50
Procedure, shortened: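 Index computed as TD50 divided by ED50, both in NV replicon-harboring HG23 cells. TD50 came from a cytotoxicity assay kit after 48 hr of treatment.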

SMILES	CC50 at 48 h [1]	EC50 [2]	selectivity ratio [3]
O=S1(=O)N(CCN2CCCCC2)CCN1Cc1cccc(Oc2ccccc2)c1	12.3 µM	4.7 µM	
O=S1(=O)N(CCN2CCN(Cc3cccc(Oc4ccccc4)c3)S2(=O)=O)CCN1Cc1cccc(Oc2ccccc2)c1	8.5 µM	1.5 µM	
O=S1(=O)N(CCN2CCN(CCN3CCN(Cc4cccc(Oc5ccccc5)c4)S3(=O)=O)CC2)CCN1Cc1cccc(Oc2ccccc2)c1	5.1 µM	0.4 µM	
O=S1(=O)N(CCN2CCN(Cc3ccccc3)CC2)CCN1Cc1cccc(Oc2ccccc2)c1	11.4 µM	4.1 µM	< 10
O=S1(=O)N(CCN2CCNCC2)CCN1Cc1cccc(Oc2ccccc2)c1	14.6 µM	5.3 µM	< 10
O=S1(=O)N(CCN2CCOCC2)CCN1Cc1cccc(Oc2ccccc2)c1	95.4 µM	5.2 µM	
COC(=O)C1CCN(CCN2CCN(Cc3cccc(Oc4ccccc4)c3)S2(=O)=O)CC1	180 µM	5.5 µM	
O=C(O)C1CCN(CCN2CCN(Cc3cccc(Oc4ccccc4)c3)S2(=O)=O)CC1	210 µM	9.1 µM	
CCOC(=O)N1CCN(CCN2CCN(Cc3cccc(Oc4ccccc4)c3)S2(=O)=O)CC1	13.5 µM	5.8 µM	< 10
O=C(c1ccc(Cl)cc1)N1CCN(CCN2CCN(Cc3cccc(Oc4ccccc4)c3)S2(=O)=O)CC1	35.3 µM	7.4 µM	< 10
O=C(c1ccc(F)cc1)N1CCN(CCN2CCN(Cc3cccc(Oc4ccccc4)c3)S2(=O)=O)CC1	80.8 µM	9.7 µM	< 10
O=C(c1cccc(Oc2ccccc2)c1)N1CCN(CCN2CCN(Cc3cccc(Oc4ccccc4)c3)S2(=O)=O)CC1	32.9 µM	6.2 µM	< 10
O=S(=O)(Cc1ccccc1)N1CCN(CCN2CCN(Cc3cccc(Oc4ccccc4)c3)S2(=O)=O)CC1	9.3 µM	5.3 µM	< 10
CS(=O)(=O)N1CCN(CCN2CCN(Cc3cccc(Oc4ccccc4)c3)S2(=O)=O)CC1	12.2 µM	3.2 µM	< 10
CCCCS(=O)(=O)N1CCN(CCN2CCN(Cc3cccc(Oc4ccccc4)c3)S2(=O)=O)CC1	11.1 µM	3.4 µM	< 10
COC(=O)C1CCN(C(=O)CN2CCN(Cc3cccc(Oc4ccccc4)c3)S2(=O)=O)CC1	156 µM	4.2 µM	39
O=C(O)C1CCN(C(=O)CN2CCN(Cc3cccc(Oc4ccccc4)c3)S2(=O)=O)CC1	80.5 µM	> 10 µM	
CCN1CCN(C(=O)CN2CCN(Cc3cccc(Oc4ccccc4)c3)S2(=O)=O)CC1	120 µM	5.5 µM	24
